MC4R antagonist: human MC4R antagonism in cAMP assay | P32245 | MC4R-expressing cells, MTII-stimulated cAMP, LANCE TR-FRET | inhibition, % at 6.5 µM | 360,000 compounds, 0.48% hits;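 active = inhibition above its plate's cutoff, the mean of tested wells on that plate plus 3 SD, cut at about 29% in these data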
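System: U2OS cells stably expressing human melanocortin 4 receptor (MC4R). Reagent: Melanotan II challenge after compound preincubation. Doses: 6.5 µM. Times: 30-min compound, 1-h challenge, 1-h detection, room temperature. Measured by: TR-FRET with Eu-cAMP and labeled anti-cAMP, 671 nm. Replicates: singlicate.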
MC4R barr agon: agonists of human melanocortin 4 receptor (MC4R) beta-arrestin; U2OS MC4R beta-arrestin complementation, luminescence; percent of melanotan II response, DMSO zero; activation, % at 8.9 µM; 360,000 compounds, 0.98% hits; AID 540308;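 active = activation above a per-plate cutoff, the mean activation of sample wells on that plate plus 3 SD, cut at about 8% in these data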
EBI2 block: antagonists of human EBI2 receptor | inhibition, % at 5 µM | AID 651636 | 360,000 compounds, 0.81% hits | P32249 | EBI2 beta-arrestin recruitment, luminescence, 7a,25-OHC stimulated; in the data active = inhibition above about 38%;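 note: enzyme fragment complementation signal reports receptor beta-arrestin coupling in cells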
m5-HT2A agonist: mouse HTR2A agonism via beta-arrestin recruitment | CHO-K1 mHTR2A beta-arrestin complementation, luminescence; percent of 30 µM serotonin response | 360,000 compounds, 0.66% hits | AID 624169 | activation, % at 7.6 µM;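 active = activation above a run cutoff, the mean activation of all tested compounds plus 3 SD, cut at about 14% in these data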
Target sequence (P35363 whole entry, looked up): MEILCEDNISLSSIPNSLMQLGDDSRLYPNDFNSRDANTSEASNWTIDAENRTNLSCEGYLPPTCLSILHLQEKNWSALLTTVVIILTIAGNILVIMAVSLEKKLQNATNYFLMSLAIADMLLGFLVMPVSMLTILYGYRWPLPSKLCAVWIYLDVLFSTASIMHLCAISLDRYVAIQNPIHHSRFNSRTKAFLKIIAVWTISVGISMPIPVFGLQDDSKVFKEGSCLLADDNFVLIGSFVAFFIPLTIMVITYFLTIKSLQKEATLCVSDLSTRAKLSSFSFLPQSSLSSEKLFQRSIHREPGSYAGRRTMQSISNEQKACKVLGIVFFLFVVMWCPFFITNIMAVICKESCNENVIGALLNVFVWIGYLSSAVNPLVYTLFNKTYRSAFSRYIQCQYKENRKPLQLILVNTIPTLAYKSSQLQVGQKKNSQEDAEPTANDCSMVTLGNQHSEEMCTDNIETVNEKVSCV
MC4R barr conf: human MC4R beta-arrestin agonism confirmation; shares compounds with MC4R barr agon; U2OS MC4R beta-arrestin recruitment, luminescence; scaled DMSO 0%, Melanotan II 100%; activation, % at 8.9 µM; 2,400 compounds, 31% hits; AID 602192;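 active = mean activation across replicates above the hit cutoff set in the earlier primary screen, cut at about 8% in these data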
MOR DOR agonist: activates mu-delta opioid heterodimer, MC4R agonist counter-screen; shares compounds with MC4R barr agon; AID 602194; U2OS PathHunter beta-arrestin, beta-gal luminescence; percent of deltorphin B response, DMSO zero; activation, % at 9.2 µM; 2,400 compounds, 5.8% hits;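 active = mean activation across replicates exceeds the hit threshold derived in the earlier primary screen, cut at about 18% in these data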
Numbers stand for hits; - = inactive; . = no result shown. Compounds with a hit are over-represented: about 2.8% of the library has one in this group of screens.

SMILES	MC4R antagonist	MC4R barr agon	EBI2 block	m5-HT2A agonist	MC4R barr conf	MOR DOR agonist
CC(C)Oc1ccc(S(=O)(=O)N2CCOCC2)cc1NC(=O)CSc1nnc(C2CC2)n1C	-	-	-	-	.	.
CCOc1ccc(NC(=O)c2nnn(CC(=O)Nc3ccccc3OCC)c2N)cc1	-	-	-	-	.	.
O=C(NCc1ccccc1Cl)c1ccc2nc([C@H]3C[C@H](O)[C@@H](CO)O3)[nH]c2c1	-	-	-	-	.	.
Cc1sc(NC(=O)Cn2c(=O)oc3ccccc32)nc1-c1ccc(Cl)cc1	-	13	-	-	-	-
Cc1ccsc1/C=N/NC(=O)CNC(=O)c1ccc(S(=O)(=O)N(C)C)cc1	-	-	-	-	.	.
COc1cc(CN2CCC(C(=O)N3CCN(c4ccccc4F)CC3)CC2)cc(OC)c1O	-	-	-	-	.	.
CCc1nc2c(OCc3ccc(Cl)cc3Cl)cccn2c1N(C)C(C)=O	-	-	-	-	.	.
CCCOc1ccc(C(=O)Nc2nc(C)c(Cc3ccc4c(c3)OCO4)s2)cc1	-	47	-	-	13	-
COc1ccc(S(=O)(=O)N2CCOC2CNC(=O)C(=O)NCCc2ccccc2)cc1OC (configuration not stated)	-	-	-	-	.	.
Cc1ccc(-c2csc(N(C)C(=O)c3c(C)nn(-c4ccccc4)c3Cl)n2)cc1	-	16	-	-	-	-
O=C(NCc1nc(-c2ccc(C(F)(F)F)cc2)no1)Nc1ccc(OC(F)(F)F)cc1	-	11	-	-	-	-
CC(=O)c1cccc(NS(=O)(=O)c2ccc(N/C=C\C(=O)c3ccc(C)cc3)cc2)c1	-	30.3	-	-	-	-
O=C(NN=Cc1ccc2c(c1)CCC2)c1cccc([N+](=O)[O-])c1	-	22	-	-	13	-
CN(C)CCOc1ccc(-c2c(-c3ccccc3)sc3ccccc23)cc1	-	22.6	-	-	38.4	-
CCOC(=O)/C(=N\Nc1ccc(C(C)=O)cc1)c1csc(Nc2ccccc2)n1	-	21	-	-	13	-
COc1ccc(C2=CC(=O)C[C@H](c3ccc(F)cc3)C2)cc1F	-	-	-	-	.	.
COc1cccc(OC)c1C(=O)OCc1c(-c2ccccc2)ncc2ccccc12	-	-	-	-	.	.
CCC(=O)N1CCCC(C)(C(=O)Nc2ccc(OC)c(F)c2)C1 (configuration not stated)	-	-	-	-	.	.
O=C(CSc1ncnc2c1cnn2-c1ccccc1)Nc1ccccc1	-	18	-	-	-	-
CCOC(=O)C1=C[C@@H](C(C)(C)C)N(S(=O)(=O)c2ccc([N+](=O)[O-])cc2)[C@H]1c1ccccc1	.	.	-	-	.	.
Cc1ccc(-c2csc(NC(=O)CSc3ncn(-c4ccccc4)n3)n2)cc1	-	11.4	-	-	-	-
COCCNC(=O)C1(C)CCCN(Cc2ccc3ccccc3c2Br)C1 (configuration not stated)	-	-	-	-	.	.
CCOc1cccc2sc(N(CCCN(C)C)C(=O)c3ccc(S(=O)(=O)N4CCc5ccccc5C4)cc3)nc12	-	-	-	-	.	.
CC(=O)c1cc2c(cc1NC(=O)CN1CCN(c3cccc(C(F)(F)F)c3)CC1)OCO2	-	16	-	-	-	-
COc1ccccc1-c1cc(NC=O)c2ncc(-c3cccc(C(F)(F)F)c3)n2c1	-	25	-	-	23	-
SMILES	MC4R antagonist	MC4R barr agon	EBI2 block	m5-HT2A agonist	MC4R barr conf	MOR DOR agonist
O=C(c1cccc(-c2ccc(O)cc2)c1)N1CCN(c2ccc(F)cc2)CC1	-	13	-	-	-	-
O=C(C[C@@H]1CC[C@@H](NC(=O)Nc2cccc(F)c2)[C@@H](CO)O1)NCC1CCCCC1	.	.	-	-	.	.
Cc1ccc(NC(=O)CCCSc2nc3ccccc3[nH]2)cc1	-	-	-	-	.	.
COc1cc(C(=O)Nc2cccc(NC(=O)c3ccccc3)c2)cc(OC)c1OC	-	-	-	-	.	.
CCC(C(=O)Nc1nnc(-c2ccco2)s1)c1ccccc1 (configuration not stated)	-	10	-	-	-	-
O=C(Nc1ccc2nn(-c3ccccc3)nc2c1)c1ccc(Br)o1	-	13	-	-	17	-
COC(=O)c1c(NC(=O)c2cccc([N+](=O)[O-])c2)sc(C(N)=O)c1C	-	11.7	-	-	-	-
CCOc1ccc(OCC)c(NC(=O)c2nnn(CC(=O)Nc3cc(C)cc(C)c3)c2N)c1	-	42	-	-	18	-
CCN(CC)c1ccc(/C=C2/C(=O)ON=C2C)cc1	-	-	-	-	.	.
COc1ccc(/C=N/NC(=O)Nc2cccc3nsnc23)cc1OC	-	11	-	-	-	-
COc1ccc(OC)c(-c2cc(C(=O)Nc3cc(C)on3)no2)c1	-	17	-	-	10	-
Cc1ccccc1OCC(O)CNC1CCC(NCC(O)COc2ccccc2C)CC1 (configuration not stated)	-	11.0	-	-	38.0	34.9
CC(C)=CCC/C(C)=C/C=N/NC(=O)c1ccc([N+](=O)[O-])cc1	-	14.7	-	-	-	-
COCCC(=O)N1CCOCC1c1cc(C(=O)NCc2ccccc2)no1 (configuration not stated)	-	-	-	-	.	.
O=C(Nc1nnc(CC(c2ccccc2)c2ccccc2)s1)c1ccco1	-	20	-	-	-	-
CCOCCCN(Cc1ccco1)C(=O)c1cc2c(=O)[nH]c3ccc(C)cc3c2s1	-	10.7	-	-	18.0	-
COc1ccc(Cn2c(C)nc3c(c2=O)c2nc4ccccc4nc2n3Cc2ccco2)cc1	-	11	-	-	-	-
CCCCN1C(=O)C(CC(=O)NCc2ccco2)CC(C(=O)N2CCOCC2)=C1C (configuration not stated)	-	-	-	-	.	.
CCCS(=O)(=O)NC(=O)C1(C)CCN(C(=O)Cc2ccc(F)cc2)C1 (configuration not stated)	-	-	-	-	.	.
Cc1nc2ccc(NS(=O)(=O)c3ccc(F)c(F)c3F)cc2s1	-	-	-	-	.	.
CN(C)C(CNC(=O)c1cc(S(=O)(=O)N2CCOCC2)ccc1Cl)c1cccs1 (configuration not stated)	-	-	-	-	.	.
Cc1ccc2nc(SCC(=O)Nc3cc(C)on3)c(C)cc2c1	-	11.1	-	-	-	-
CSc1ccccc1NC(=O)C1(C)CCN1C(=O)Cc1ccc(-c2ccccc2)cc1 (configuration not stated)	-	-	-	-	.	.
COc1cccc(-c2cnc3c(NC=O)cc(-c4cccc(NC(C)=O)c4)cn23)c1	-	11.6	-	-	12.1	-
N#Cc1ccsc1NC(=O)CCN1C(=O)C2CCCCC2C1=O (configuration not stated)	-	-	-	-	.	.
CCC(=O)NCCc1cc2ccc(C)cc2[nH]c1=O	-	-	-	-	.	.
Cc1sc2ncn(CC(=O)NC3CCCCC3)c(=O)c2c1C	-	-	-	-	.	.
O=C(CSc1nc2cc3ccccc3cc2[nH]1)Nc1ccc(F)cc1	-	9.6	-	-	-	-
